Data on 13 compounds can be found in ChEMBL document CHEMBL3046601, “Synthesis and herbicidal activity of N,N-diethyl-3-(arylselenonyl)-1H-1,2,4-triazole-1-carboxamide” (2006).

Structures are written as SMILES.

Holding throughout (type): functional
The nature of assay [1]: Herbicidal activity against semen euphorbiae assessed as inhibition of weed growth at 500 ug/mL measured 15 days post compound treatment by pot-culture method. The settings on record: 360 h; read-out: GI. The procedure, abridged:
(§1)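 Pot-culture assay on whole plants. Compounds were dissolved in toluene, diluted in water, and emulsified with a drop of Tween 80. Five parallel tests per compound, each compared with an untreated control, read as the ratio of growth inhibition. The 500 µg/mL level was the preliminary screen; the follow-up used 0.9375–15 µg/mL on cucumber, rice and semen euphorbiae.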

Assay [2] concerns Cucumis sativus. Put plainly: Herbicidal activity against Cucumis sativus jinyou 15 (cucumber) assessed as inhibition of weed growth at 500 ug/mL measured 15 days post compound treatment by pot-culture method. As to conditions: jinyou 15, 360 h, read-out: GI. The procedure, abridged:
as §1

For assay [3], the system named is Echinochloa crus-galli. Put plainly: Herbicidal activity against semen euphorbiae assessed as inhibition of weed growth at 7.5 ug/mL measured 15 days post compound treatment by pot-culture method. The settings on record: 360 h, read-out: GI. In short, it runs like this: as §1
Assay [4] has as its system Oryza sativa. Put plainly: Toxicity against Oryza sativa xiuanyou 63 (rice) assessed as growth inhibition at 7.5 ug/mL measured 15 days post compound treatment by pot-culture method. As to conditions: xiuanyou 63, 360 h, read-out: GI. In short, it runs like this: as §1
Assay [5] deals with Cucumis sativus. Put plainly: Herbicidal activity against Cucumis sativus jinyou 15 (cucumber) assessed as inhibition of weed growth at 3.75 ug/mL measured 15 days post compound treatment by pot-culture method. The settings on record: jinyou 15, 360 h, read-out: GI. The procedure, abridged: as §1
Assay [6] has as its system Echinochloa crus-galli. Put plainly: Herbicidal activity against semen euphorbiae assessed as inhibition of weed growth at 15 ug/mL measured 15 days post compound treatment by pot-culture method. As to conditions: 360 h, read-out: GI. The procedure, abridged: as §1
For assay [7], the system named is Echinochloa crus-galli. Put plainly: Herbicidal activity against semen euphorbiae assessed as inhibition of weed growth at 3.75 ug/mL measured 15 days post compound treatment by pot-culture method. The settings on record: 360 h, read-out: GI. The procedure, abridged: as §1
Assay [8] concerns Echinochloa crus-galli. Put plainly: Herbicidal activity against semen euphorbiae assessed as inhibition of weed growth at 1.875 ug/mL measured 15 days post compound treatment by pot-culture method. As to conditions: 360 h, read-out: GI. In short, it runs like this: as §1
Assay [9] concerns Echinochloa crus-galli. Put plainly: Herbicidal activity against semen euphorbiae assessed as inhibition of weed growth at 0.9375 ug/mL measured 15 days post compound treatment by pot-culture method. As to conditions: 360 h, read-out: GI. In short, it runs like this: as §1
The test system of assay [10] is Oryza sativa. Put plainly: Toxicity against Oryza sativa xiuanyou 63 (rice) assessed as growth inhibition at 15 ug/mL measured 15 days post compound treatment by pot-culture method. The settings on record: xiuanyou 63, 360 h, read-out: GI. The procedure, abridged: as §1
In assay [11] the test system is Oryza sativa. Put plainly: Toxicity against Oryza sativa xiuanyou 63 (rice) assessed as growth inhibition at 3.75 ug/mL measured 15 days post compound treatment by pot-culture method. The settings on record: xiuanyou 63, 360 h, read-out: GI. In short, it runs like this: as §1
Assay [12] relates to Oryza sativa. Put plainly: Toxicity against Oryza sativa xiuanyou 63 (rice) assessed as growth inhibition at 0.9375 ug/mL measured 15 days post compound treatment by pot-culture method. The settings on record: xiuanyou 63, 360 h, read-out: GI. In short, it runs like this: as §1
The test system of assay [13] is Oryza sativa. Put plainly: Toxicity against Oryza sativa xiuanyou 63 (rice) assessed as growth inhibition at 1.875 ug/mL measured 15 days post compound treatment by pot-culture method. As to conditions: xiuanyou 63, 360 h, read-out: GI. In short, it runs like this: as §1
The subject of assay [14] is Cucumis sativus. Put plainly: Herbicidal activity against Cucumis sativus jinyou 15 (cucumber) assessed as inhibition of weed growth at […] measured 15 days post compound treatment by pot-culture method. As to conditions: jinyou 15, 360 h, read-out: GI. The procedure, abridged: as §1

Consider `CCN(CC)C(=O)n1cnc([Se](=O)(=O)c2ccccc2)n1`, for which the inhibition of growth at 500 µg/mL in [1] turned out to be 4.18%; in the assay on Cucumis sativus [2], 8.75%.

For the compound `CCN(CC)C(=O)n1cnc([Se](=O)(=O)c2ccc(F)c(F)c2)n1`, the results for the inhibition of growth at 500 µg/mL (in assay [1]; in the assay with Cucumis sativus [2]) were 44.3% and 44%, respectively.

Turning to `CCN(CC)C(=O)n1cnc([Se](=O)(=O)c2cccc(C(F)(F)F)c2)n1`, the inhibition of growth at 500 µg/mL is 25.2% in assay [1] and 18.5% in the assay with Cucumis sativus [2].

With `CCN(CC)C(=O)n1cnc([Se](=O)(=O)c2c(C)cccc2C)n1`, the inhibition of growth at 7.5 µg/mL in the assay with Echinochloa crus-galli [3] was 88.9%; in the assay on Oryza sativa [4], 2.8%. Besides, the inhibition of growth at 3.75 µg/mL with Cucumis sativus [5] came out at 100%. The inhibition of growth at 500 µg/mL (in [1]; with Cucumis sativus [2]) was 100% each time.

For the compound `CCN(CC)C(=O)n1cnc([Se](=O)(=O)c2ccc(Cl)cc2)n1`, the inhibition of growth at 500 µg/mL is 17% in assay [1] and 18.6% with Cucumis sativus [2].

For the compound `CCN(CC)C(=O)n1cnc([Se](=O)(=O)c2c(C)cc(C)cc2C)n1`, the inhibition of growth at 7.5 µg/mL in the assay on Echinochloa crus-galli [3] turned out to be 91.1%; in the assay with Oryza sativa [4], 8.3%. The inhibition of growth at 3.75 µg/mL in the assay on Cucumis sativus [5] turned out to be 100%. The inhibition of growth at 500 µg/mL (in [1]; in the assay on Cucumis sativus [2]) was 100% each time.

Turning to `CCN(CC)C(=O)n1cnc([Se](=O)(=O)c2ccc([N+](=O)[O-])cc2)n1`, the inhibition of growth at 500 µg/mL in assay [1] stood at 46.4%; in the assay on Cucumis sativus [2], 26.9%.

Consider `CCN(CC)C(=O)n1cnc([Se](=O)(=O)c2ccc(F)cc2F)n1`, for which the results for the inhibition of growth at 500 µg/mL (in [1]; with Cucumis sativus [2]) were 53.9% and 33.9%, respectively.

With `CCN(CC)C(=O)n1cnc([Se](=O)(=O)c2ccc(C(F)(F)F)c(Cl)c2)n1`, the inhibition of growth at 500 µg/mL in assay [1] was found to be 45.6%; in the assay on Cucumis sativus [2], 15.3%.

Take `CCN(CC)C(=O)n1cnc([Se](=O)(=O)c2ccc(F)c(Cl)c2)n1`: the results for the inhibition of growth at 500 µg/mL (in assay [1]; in the assay on Cucumis sativus [2]) were 39.6% and 10.7%, respectively.

As to `CCN(CC)C(=O)n1cnc([Se](=O)(=O)c2ccc(OC)cc2)n1`, the inhibition of growth at 500 µg/mL in assay [1] is 63.9%; in the assay on Cucumis sativus [2] it was 30.3%.

`CCN(CC)C(=O)n1cnc([Se](=O)(=O)c2ccc(C)cc2C)n1`: the inhibition of growth at 500 µg/mL was determined as 51% in assay [1] and 42% with Cucumis sativus [2].

`CCN(CC)C(=O)n1cnc(S(=O)(=O)c2c(C)cc(C)cc2C)n1` [CAFENSTROLE]: the inhibition of growth at 15 µg/mL in the assay on Echinochloa crus-galli [6] and with Oryza sativa [10] was 100% in each case. Besides, the inhibition of growth at 7.5 µg/mL in the assay on Echinochloa crus-galli [3] was 95.6%; in the assay with Oryza sativa [4], 72%. The values for the inhibition of growth at 3.75 µg/mL with Echinochloa crus-galli [7] and in the assay on Oryza sativa [11] were 84.4% and 47.2%, respectively. Also, the inhibition of growth at 1.875 µg/mL in the assay with Echinochloa crus-galli [8] was determined as 46.7%; in the assay with Oryza sativa [13], 13.9%. Further, the results for the inhibition of growth at 0.9375 µg/mL in the assay on Echinochloa crus-galli [9] and in the assay with Oryza sativa [12] were 17.8% and 0%, respectively. In addition, the inhibition of growth in the assay with Cucumis sativus [14] worked out at 100%. Besides, the inhibition of growth at 500 µg/mL (in [1]; with Cucumis sativus [2]) was 100% each time.
